According to ChEMBL document CHEMBL1765042, “Utilization of nitrophenylphosphates and oxime-based ligation for the development of nanomolar affinity inhibitors of the Yersinia pestis outer protein H (YopH) phosphatase” (J Med Chem, 2011):
Active and inactive are the calls of the source. No cut-off for these calls is given here.

Tests used:
[1] = target: Tyrosine-protein phosphatase non-receptor type 1 (Homo sapiens, UniProt P18031); test: Inhibition of human PTP1B
Summary of the method: (§1)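 Recombinant phosphatases: Variola major VH1, human DUSP-14, and catalytic domains of DUSP-22, PTP1B and LAR. Each was assayed by the same spectrophotometric pNPP hydrolysis method as YopH (HEPES pH 7.0–7.6, NaCl, EDTA, DTT, BSA buffer; 25 °C, 15–20 min). IC50 came from a Boltzmann sigmoidal fit.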

[2] = test system: Yersinia pestis; test: Antimicrobial activity against pgm, pla deficient Yersinia pestis CO92 infected in human peripheral blood monocytes assessed as inhibition of intracellular bacterial growth at 10 uM after 16 hrs; assay type: functional, organism-based
[3] = Inhibition of Variola major virus phosphatase VH1; summary of the method: as §1
[4] = target: Secreted effector protein (Yersinia pestis, UniProt O68720); test: Inhibition of Yersinia pestis outer protein H expressed in Escherichia coli after 15 to 20 mins
Summary of the method: (§2)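 YopH PTPase domain (residues 164–468) expressed in E. coli. Buffer: 25 mM HEPES pH 7.0–7.6, 50 mM NaCl, 2.5 mM EDTA, 5 mM DTT plus 1 mM fresh DTT, with BSA, no detergent. Inhibitor DMSO dilutions ran 400 to 0.032 μM. Substrate was pNPP (10 mM stock), incubated 25 °C for 15–20 min. pNPP hydrolysis was measured colorimetrically and IC50 came from a Boltzmann sigmoidal fit.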

[5] = target: Secreted effector protein (Yersinia pestis) (UniProt O68720); test: Inhibition of Yersinia pestis outer protein H expressed in Escherichia coli after 15 to 20 mins in presence of 0.01% TX-100
Summary of the method: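 YopH PTPase domain (residues 164–468, E. coli-expressed) run in a parallel independent pNPP hydrolysis assay with 0.01% Triton X-100 added. Buffer: 25 mM HEPES pH 7.0–7.6, 50 mM NaCl, 2.5 mM EDTA, DTT, BSA. Inhibitor DMSO dilutions ran 400 to 0.032 μM, incubated 25 °C for 15–20 min. IC50 came from a Boltzmann sigmoidal fit.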

[6] = target: Dual specificity protein phosphatase 22 (Homo sapiens, UniProt Q9NRW4); test: Inhibition of human DUSP22; summary of the method: as §1
Sequence of Dual specificity protein phosphatase 22 (Q9NRW4 whole entry): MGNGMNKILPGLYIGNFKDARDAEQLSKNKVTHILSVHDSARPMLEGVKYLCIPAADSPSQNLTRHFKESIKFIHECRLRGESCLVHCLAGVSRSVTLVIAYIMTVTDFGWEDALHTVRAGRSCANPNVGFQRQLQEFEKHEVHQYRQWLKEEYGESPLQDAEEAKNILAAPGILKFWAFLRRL

[7] = test system: J774; test: Cytotoxicity against mouse J774 cells assessed as cell viability by measuring ATP level at < 100 uM after 40 hrs; assay type: cell-based; settings: j774, 40 h
Summary of the method: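 J774 mouse macrophages, 5 × 10^5 cells/well, in Eagle's MEM with 4 mM L-glutamine, 4500 mg/L glucose and 7.5% FBS, at 37 °C, 5% CO2. Compound was diluted from a 10 mM DMSO stock to final 0.1–100 μM (1% DMSO in all wells) and cells were cultured 40 h. Viability was read as cellular ATP content.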

[8] = target: Secreted effector protein (Yersinia pestis) (UniProt O68720); test: Inhibition of Yersinia pestis outer protein H expressed in Escherichia coli after 15 to 20 mins in absence of 0.01% TX-100; summary of the method: as §2
[9] = target: Dual specificity protein phosphatase 14 (Homo sapiens, UniProt O95147); test: Inhibition of human DUSP14; summary of the method: as §1
Sequence of Dual specificity protein phosphatase 14 (O95147 whole entry): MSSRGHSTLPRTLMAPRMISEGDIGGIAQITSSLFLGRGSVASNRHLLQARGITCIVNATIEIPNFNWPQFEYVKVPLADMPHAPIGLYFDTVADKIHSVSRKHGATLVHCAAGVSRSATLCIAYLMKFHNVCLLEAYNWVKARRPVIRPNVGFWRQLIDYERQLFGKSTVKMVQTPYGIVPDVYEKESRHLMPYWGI

[10] = target: Receptor-type tyrosine-protein phosphatase F (Homo sapiens, UniProt P10586); test: Inhibition of human leukocyte antigen related phosphatase; summary of the method: as §1
Sequence of Receptor-type tyrosine-protein phosphatase F (P10586 whole entry): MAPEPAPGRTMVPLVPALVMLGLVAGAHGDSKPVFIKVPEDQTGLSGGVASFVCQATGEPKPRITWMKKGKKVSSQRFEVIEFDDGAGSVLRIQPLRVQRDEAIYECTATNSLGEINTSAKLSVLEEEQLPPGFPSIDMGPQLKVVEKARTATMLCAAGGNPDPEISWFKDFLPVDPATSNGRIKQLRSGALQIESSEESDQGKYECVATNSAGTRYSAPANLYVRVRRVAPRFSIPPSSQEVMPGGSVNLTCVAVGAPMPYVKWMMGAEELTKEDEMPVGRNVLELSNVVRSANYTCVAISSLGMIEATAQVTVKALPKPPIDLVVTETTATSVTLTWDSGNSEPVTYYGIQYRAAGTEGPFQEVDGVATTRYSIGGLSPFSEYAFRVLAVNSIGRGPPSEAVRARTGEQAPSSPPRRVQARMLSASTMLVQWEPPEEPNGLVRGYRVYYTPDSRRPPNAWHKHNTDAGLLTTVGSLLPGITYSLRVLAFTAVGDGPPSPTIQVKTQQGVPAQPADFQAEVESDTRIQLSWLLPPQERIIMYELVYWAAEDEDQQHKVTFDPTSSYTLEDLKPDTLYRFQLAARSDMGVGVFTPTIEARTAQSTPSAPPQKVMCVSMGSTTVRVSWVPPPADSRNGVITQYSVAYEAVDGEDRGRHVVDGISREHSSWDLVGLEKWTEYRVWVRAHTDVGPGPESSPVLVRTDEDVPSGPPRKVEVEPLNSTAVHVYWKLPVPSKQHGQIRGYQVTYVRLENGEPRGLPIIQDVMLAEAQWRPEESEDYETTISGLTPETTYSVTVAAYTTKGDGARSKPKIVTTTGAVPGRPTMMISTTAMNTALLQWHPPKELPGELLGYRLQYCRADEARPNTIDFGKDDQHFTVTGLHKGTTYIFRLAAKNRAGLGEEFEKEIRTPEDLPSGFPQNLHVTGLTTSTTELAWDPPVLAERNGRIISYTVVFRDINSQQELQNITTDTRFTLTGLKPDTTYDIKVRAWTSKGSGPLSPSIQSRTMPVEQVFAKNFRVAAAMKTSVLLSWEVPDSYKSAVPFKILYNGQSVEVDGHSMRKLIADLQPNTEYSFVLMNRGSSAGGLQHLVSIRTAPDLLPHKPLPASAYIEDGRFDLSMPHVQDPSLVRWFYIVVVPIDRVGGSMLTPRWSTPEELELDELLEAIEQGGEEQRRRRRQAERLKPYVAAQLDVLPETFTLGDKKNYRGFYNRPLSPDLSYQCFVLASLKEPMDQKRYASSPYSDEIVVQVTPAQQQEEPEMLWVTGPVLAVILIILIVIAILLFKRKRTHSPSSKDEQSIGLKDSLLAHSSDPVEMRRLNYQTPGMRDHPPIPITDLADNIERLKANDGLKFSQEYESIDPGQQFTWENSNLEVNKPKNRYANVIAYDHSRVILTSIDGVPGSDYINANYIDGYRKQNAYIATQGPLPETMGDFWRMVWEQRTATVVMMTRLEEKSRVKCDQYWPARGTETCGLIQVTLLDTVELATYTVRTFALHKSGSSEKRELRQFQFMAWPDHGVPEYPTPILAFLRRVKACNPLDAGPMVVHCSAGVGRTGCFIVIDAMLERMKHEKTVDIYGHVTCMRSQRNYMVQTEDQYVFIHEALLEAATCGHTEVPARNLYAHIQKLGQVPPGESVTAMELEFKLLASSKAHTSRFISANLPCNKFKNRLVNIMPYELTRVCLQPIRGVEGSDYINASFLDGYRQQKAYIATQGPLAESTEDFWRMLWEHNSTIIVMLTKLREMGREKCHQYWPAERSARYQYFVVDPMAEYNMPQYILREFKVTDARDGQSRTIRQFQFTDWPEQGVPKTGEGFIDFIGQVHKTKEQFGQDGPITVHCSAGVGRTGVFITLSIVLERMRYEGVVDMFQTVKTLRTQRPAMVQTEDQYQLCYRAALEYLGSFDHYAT

[11] = substrate: NOCc1cc(OP(=O)(O)O)ccc1[N+](=O)[O-]; settings: Yersinia pestis
[12] = substrate: O=[N+]([O-])c1ccc(OP(=O)(O)O)cc1; settings: Yersinia pestis
[13] = substrate: C/C=N/OCc1cc(OP(=O)(O)O)ccc1[N+](=O)[O-]; settings: Yersinia pestis
[14] = substrate: Cc1cccc([N+](=O)[O-])c1OP(=O)(O)O; settings: Yersinia pestis
[15] = substrate: CC(C)(C)c1ccc(OP(=O)(O)O)c([N+](=O)[O-])c1; settings: Yersinia pestis
[16] = substrate: NOCc1ccc(OP(=O)(O)O)c([N+](=O)[O-])c1; settings: Yersinia pestis
[17] = substrate: O=[N+]([O-])c1cccc(C2CCCCC2)c1OP(=O)(O)O; settings: Yersinia pestis
[18] = substrate: O=[N+]([O-])c1ccc(OP(=O)(O)O)cc1-c1ccccc1; settings: Yersinia pestis
[19] = substrate: Cc1cc([N+](=O)[O-])ccc1OP(=O)(O)O; settings: Yersinia pestis
[20] = substrate: O=[N+]([O-])c1ccc(OP(=O)(O)O)c(C2CCCCC2)c1; settings: Yersinia pestis
[21] = substrate: O=[N+]([O-])c1cc(-c2ccccc2)ccc1OP(=O)(O)O; settings: Yersinia pestis
[22] = substrate: CC(C)(C)c1cc(OP(=O)(O)O)ccc1[N+](=O)[O-]; settings: Yersinia pestis

Sequence of Tyrosine-protein phosphatase non-receptor type 1 (P18031 whole entry, the tested form may be a part): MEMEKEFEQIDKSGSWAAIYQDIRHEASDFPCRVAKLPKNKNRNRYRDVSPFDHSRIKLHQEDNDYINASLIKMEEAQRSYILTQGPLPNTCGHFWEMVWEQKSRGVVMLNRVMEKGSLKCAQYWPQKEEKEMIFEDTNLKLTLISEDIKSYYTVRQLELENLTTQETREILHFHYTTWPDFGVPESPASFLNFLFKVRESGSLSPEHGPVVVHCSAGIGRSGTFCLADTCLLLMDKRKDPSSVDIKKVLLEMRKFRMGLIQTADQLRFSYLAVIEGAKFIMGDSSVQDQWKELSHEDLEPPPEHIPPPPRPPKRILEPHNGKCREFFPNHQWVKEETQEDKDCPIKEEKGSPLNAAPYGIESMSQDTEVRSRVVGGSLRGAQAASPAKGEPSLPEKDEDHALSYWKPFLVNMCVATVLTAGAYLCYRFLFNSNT

Molecule: O=C(O)c1ccc(/C=N/OCc2ccc(-c3cccc(C(F)(F)P(=O)(O)O)c3)cc2)o1
- IC50 [1]: 2230 nM
- inhibition [2]: Active
- IC50 [3]: > 400000 nM
- IC50 [4]: 190 nM
- inhibition [5]: Active
- IC50 [6]: > 400000 nM
- Activity [7]: Non-toxic
- inhibition [8]: Active
- IC50 [9]: > 400000 nM
- IC50 [10]: > 400000 nM

Molecule: GENTAMICIN
- inhibition [2]: Active

Molecule: O=P(O)(O)C(F)(F)c1cccc(-c2ccc(CO/N=C/c3ccoc3)cc2)c1
- IC50 [4]: 3690 nM

Molecule: Cc1ccc(/C=N/OCc2ccc(-c3cccc(C(F)(F)P(=O)(O)O)c3)cc2)o1
- IC50 [4]: 910 nM

Molecule: O=P(O)(O)C(F)(F)c1cccc(-c2ccc(CO/N=C/c3ccc(CO)o3)cc2)c1
- IC50 [4]: 730 nM

Molecule: O=P(O)(O)C(F)(F)c1cccc(-c2ccc(CO/N=C/c3ccco3)cc2)c1
- IC50 [4]: 1200 nM

B1: Secreted effector protein (Yersinia pestis), O68720 (protein)
chain: MNLSLSDLHRQVSRLVQQESGDCTGKLRGNVAANKETTFQGLTIASGARESEKVFAQTVLSHVANVVLTQEDTAKLLQSTVKHNLNNYDLRSVGNGNSVLVSLRSDQMTLQDAKVLLEAALRQESGARGHVSSHSHSALHAPGTPVREGLRSHLDPRTPPLPPRERPHTSGHHGAGEARATAPSTVSPYGPEARAELSSRLTTLRNTLAPATNDPRYLQACGGEKLNRFRDIQCCRQTAVRADLNANYIQVGNTRTIACQYPLQSQLESHFRMLAENRTPVLAVLASSSEIANQRFGMPDYFRQSGTYGSITVESKMTQQVGLGDGIMADMYTLTIREAGQKTISVPVVHVGNWPDQTAVSSEVTKALASLVDQTAETKRNMYESKGSSAVGDDSKLRPVIHCRAGVGRTAQLIGAMCMNDSRNSQLSVEDMVSQMRVQRNGIMVQKDEQLDVLIKLAEGQGRPLLNS
- Km [11]: 410 µM
- Km [12]: 600 µM
- Km [13]: 170 µM
- Km [14]: Not Active
- Km [15]: 470 µM
- Km [16]: 1130 µM
- Km [17]: Not Active
- Km [18]: 80 µM
- Km [19]: 650 µM
- Km [20]: 260 µM
- Km [21]: 150 µM
- Km [22]: 1140 µM
